# From PubChem BioAssay
# An excerpt weighted towards active compounds, which were near 4.5% of everything screened.
# GPR7 antag: blocks human GPR7 receptor signaling. P48145. GPR7-expressing cells, fluorescence antagonist assay. inhibition, % at 4.4 µM. actives 1.1% (n = 290,000). AID 1861; in the data active = inhibition above about 16%, passing the limit was not always enough;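 note: cells stimulated with the agonist NPW; 0% = agonist with vehicle and 100% = vehicle without agonist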
# TAAR1 ag: agonists of human TAAR1; CHO RD-HGA16 TAAR1, Fluo-8 calcium fluorescence; vehicle wells 0%, saturating PEA agonist 100%; AID 624467; activation, % at 3 µM; actives 0.99% (n = 360,000); Q96RJ0;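 active = activation above the mean activation of all test compounds in the run plus 3 SD, cut at about 38% in these data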
#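 Repeats: no replicates (n 1) | Material: CHO-derived RD-HGA16 cells with stable Gα16 and human TAAR1 | Technique: Kinetic Fluo-8 calcium fluorescence | Schedule: 17-24 h seeding, 75 min 37 °C dye, 30 min RT | Evaluation: % activation from peak over basal fluorescence ratio, DMSO-to-PEA scaled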
# TAAR1 antagonist: human TAAR1 antagonism; inhibition, % at 3 µM; CHO RD-HGA16 TAAR1, Fluo-8 calcium fluorescence, antagonist; actives 1.5% (n = 360,000);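 active = inhibition above a per-plate cutoff, the mean inhibition of test compounds on that plate plus 3 SD, cut at about 49% in these data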;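 note: 0% = DMSO plus EC80 beta-PEA response and 100% = DMSO alone without agonist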
#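 Material: CHO RD-HGA16 cells bearing hTAAR1; compound dosing: one-point dosing, 3 µM nominal final; schedule: dye loading 75 min at 37 °C, then 30 min room temperature; measured by: calcium fluorescence with Fluo-8; control set: vehicle and agonist controls; replication: n of 1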
# CHO parental Ca: counter-screen: ATP calcium response change in parental CHO cells; parental CHO-K1, ATP-induced calcium, Fluo-8 fluorescence; inhibition, % at 5.6 µM; actives 0.63% (n = 330,000);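 active = inhibition above that plate's mean sample inhibition plus 3 SD, cut at about 26% in these data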;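 note: 0% = ATP-challenged DMSO wells and 100% = DMSO wells without ATP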
#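 Measured by: calcium-sensitive Fluo-8 fluorescence / Test system: CHO parental line / Controls: ATP-challenged DMSO wells low, unchallenged DMSO wells high / Measure: % inhibition / Compound: single nominal dose of 5.6 µM per compound / Replicates: single well per compound, no replicates / Reagent: ATP as calcium-mobilizing challenge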
# OX1R antag-1: OX1R (human) antagonism. AID 485270. OX1R-expressing cells, FRET antagonist read-out. O43613. inhibition, % at 6.6 µM. actives 1.8% (n = 330,000); in the data active = inhibition mostly above about 38%, no sharp cut-off; inactive = mostly below about 40%;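 note: 0% = agonist challenge alone and 100% = reference antagonist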
# Target sequence (O43613 whole entry, looked up): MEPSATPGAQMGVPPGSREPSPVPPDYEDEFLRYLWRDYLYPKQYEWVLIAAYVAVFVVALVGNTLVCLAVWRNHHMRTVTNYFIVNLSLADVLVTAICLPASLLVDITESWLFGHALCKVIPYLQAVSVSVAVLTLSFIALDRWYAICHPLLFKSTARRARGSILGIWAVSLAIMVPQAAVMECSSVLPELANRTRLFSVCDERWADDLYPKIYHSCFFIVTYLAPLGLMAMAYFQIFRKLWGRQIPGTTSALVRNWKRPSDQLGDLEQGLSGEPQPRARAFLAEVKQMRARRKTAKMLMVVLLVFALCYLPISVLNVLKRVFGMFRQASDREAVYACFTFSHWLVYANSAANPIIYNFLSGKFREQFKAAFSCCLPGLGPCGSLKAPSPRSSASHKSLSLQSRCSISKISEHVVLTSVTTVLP
# OX1R antag-2: blocks the human orexin 1 receptor; inhibition, % at 5 µM; actives 0.43% (n = 330,000); AID 434989; CHO/OX1R cells, Fluo-8 calcium fluorescence, orexin A; O43613;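 active = inhibition above its plate's threshold, mean inhibition of all tested compounds on the plate plus 3 SD, cut at about 37% in these data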;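 note: 0% = orexin A challenge wells and 100% = SB-334867-A antagonist wells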
# The depositor's hits bear a star; nt = no result shown.
SMILES,GPR7 antag,TAAR1 ag,TAAR1 antagonist,CHO parental Ca,OX1R antag-1,OX1R antag-2
Cc1c(C(=O)NC(=S)N(Cc2ccccc2)c2ccccn2)cccc1[N+](=O)[O-],nt,3.4,6.1,-12.6,4.1,-15.2
NC(=O)c1nsc(C(=O)N(c2cccc(F)c2)C(C(=O)NCc2ccccc2)c2ccc(O)cc2)c1N (stereo not drawn),-10.9,17.7,52.5*,1.9,46.4,-9.3
CCN1/C(=C/C=C/c2oc3ccc(-c4ccccc4)cc3[n+]2CC)Oc2ccc(-c3ccccc3)cc21,97.8*,530.6*,104.8*,101.0*,33.9,105.0*
Cc1ccc(-c2csc(NC(=O)c3cccc(N4C(=O)CCC4=O)c3)n2)o1,-0.8,nt,nt,-8.9,12.0,-22.6
O=C(O)COc1ccccc1/C=N/Nc1ccc(S(=O)(=O)N2CCOCC2)cc1[N+](=O)[O-],-10.9,1.9,-20.8,-13.9,62.9*,-8.6
CCN1C(=O)[C@H]2[C@@H](c3ccc(-c4cccc(Cl)c4)c(OC)c3)N[C@@](CC(C)C)(C(=O)OC)[C@H]2C1=O,nt,-1.1,13.8,0.7,30.7,1.9
CCOC(=O)C1=CCN(S(=O)(=O)c2ccc([N+](=O)[O-])cc2)C1c1ccc(C)cc1 (stereo not drawn),nt,1.5,31.9,nt,nt,nt
COc1cc2c(cc1NC(=O)C(c1ccccc1)c1ccccc1)CCCC2,-6.9,9.7,15.9,32.5*,20.6,36.2
O=c1c2ccccc2nc(/C=C/c2ccccc2)n1CCCO,-6.5,7.0,9.4,-19.1,14.9,-24.0
C=CCNC(=O)O/N=C/c1csc([N+](=O)[O-])c1,-1.4,0.3,-1.1,-11.9,41.9*,-4.3
CC(C)CC1C(=O)N(Cc2cn(Cc3ccco3)nn2)CCS(=O)(=O)N1Cc1ccc(-c2ccncc2)cc1 (stereo not drawn),nt,13.1,37.1,nt,nt,nt
CN(C(=O)c1cccc(NC(=O)Cc2ccc(NC(=O)C3CCN(C(=O)C4CCC4)CC3)cc2)c1)C1CCC1,nt,-1.7,-9.1,nt,nt,nt
c1ccc(N2CC3COc4ccccc4C3=N2)cc1 (stereo not drawn),nt,1.6,-3.5,nt,nt,nt
CCOC(=O)c1ccc(NC(=O)c2cc3c(s2)CCC3)cc1,-7.5,-0.2,-46.8,-7.4,69.7*,-5.4
CNc1ccccc1C(C)(C)c1cc(-c2cccc(Br)c2)no1,-10.5,8.6,13.7,45.2*,20.4,33.5
CCOC(=O)c1ccc(N2CCN(c3ccccc3F)CC2)c(NC(=O)Nc2cccc(OC)c2)c1,-2.8,10.0,69.3*,16.5,29.9,28.0
C[C@@H]1NS(=O)(=O)c2ccc(F)cc2O[C@@H]1c1ccccc1,nt,1.1,0.1,nt,nt,nt
O=[N+]([O-])c1cc(S(=O)(=O)Nc2cccc(C(F)(F)F)c2)ccc1-n1nnc2ccccc21,-7.6,4.2,8.9,42.8*,88.0*,44.5*
COc1ccc(CN(C)C(=O)C(Cc2ccccc2)NC(=O)c2ccccc2)c(OC)c1OC (stereo not drawn),nt,10.3,53.7*,nt,nt,nt
Cc1ccc(S(=O)(=O)Cc2cc(F)c([N+](=O)[O-])cc2[N+](=O)[O-])cc1,30.0*,nt,nt,56.5*,40.9*,59.6*
Cc1cc(NC(=O)c2ccc(Cl)c([N+](=O)[O-])c2)no1,-12.5,1.4,-18.3,43.3*,31.6,-1.3
Cc1cccc(NC(=O)C2CCCN2S(=O)(=O)c2ccc(Cl)cc2)n1 (stereo not drawn),-15.0,-0.5,-15.1,-6.9,76.3*,22.4
Cc1ccc(Cn2c(CCNc3nc(-c4ccc(Cl)c([N+](=O)[O-])c4)cs3)nc3cc(C(=O)NCCCO)ccc32)cc1,nt,7.6,55.4*,-2.5,5.5,15.6
CC12CCC3c4ccc(O)cc4CCC3C1CCC2=O (stereo not drawn),nt,5.2,19.9,-9.5,28.3,-13.8
Clc1ccc2c(c1)-c1nnc(Br)n1-c1ccccc1S2,-2.0,7.6,8.9,2.2,60.4*,20.3
O=C(N/N=C/c1cccc2ccccc12)c1cc2ccccc2o1,8.8,0.2,14.2,nt,nt,nt
